Residue numbers refer to the chain shown, from its start.
Assays:
Settings in all cases: stereoisomer not certain
OR5K3 (Homo sapiens) = molecular target: T1, OR5K3 (Homo sapiens) (UniProt A6NET4)
T1 sequence (whole entry): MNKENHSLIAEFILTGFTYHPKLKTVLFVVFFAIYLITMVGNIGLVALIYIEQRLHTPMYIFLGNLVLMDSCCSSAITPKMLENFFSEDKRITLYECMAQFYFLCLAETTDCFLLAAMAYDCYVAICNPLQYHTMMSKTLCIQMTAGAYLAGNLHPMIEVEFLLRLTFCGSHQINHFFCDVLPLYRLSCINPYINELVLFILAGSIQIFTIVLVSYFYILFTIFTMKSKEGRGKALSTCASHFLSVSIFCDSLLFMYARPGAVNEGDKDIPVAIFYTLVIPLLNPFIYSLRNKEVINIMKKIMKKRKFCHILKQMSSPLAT
Procedure, shortened: (§1)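 Values were gathered from published papers (main text and supplementary material), with extra details requested from the original authors when needed, and checked for typos and inconsistencies. Each receptor–molecule pair is called responsive (active) if the original authors judged the measured signal statistically different from baseline, and non-responsive (inactive) otherwise. Assay methods varied by source, often transient mammalian cell-line luciferase assays. Recorded details include cell line, G-protein, co-transfected protein and tags.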

OR5K4 (Homo sapiens) = molecular target: T2, OR5K4 (Homo sapiens) (UniProt A6NMS3)
T2 sequence (whole entry): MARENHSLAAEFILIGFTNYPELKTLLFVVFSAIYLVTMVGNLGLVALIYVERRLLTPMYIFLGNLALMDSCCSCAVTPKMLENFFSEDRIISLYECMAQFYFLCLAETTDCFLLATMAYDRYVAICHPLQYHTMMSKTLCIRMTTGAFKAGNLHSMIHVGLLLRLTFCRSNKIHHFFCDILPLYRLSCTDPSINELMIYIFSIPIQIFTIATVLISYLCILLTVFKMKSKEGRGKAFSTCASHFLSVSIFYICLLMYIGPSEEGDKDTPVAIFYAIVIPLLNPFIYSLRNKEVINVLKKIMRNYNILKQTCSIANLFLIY
Procedure, shortened: as §1

OR5M3 (Homo sapiens) = molecular target: T3, OR5M3 (Homo sapiens) (UniProt Q8NGP4)
T3 sequence (whole entry): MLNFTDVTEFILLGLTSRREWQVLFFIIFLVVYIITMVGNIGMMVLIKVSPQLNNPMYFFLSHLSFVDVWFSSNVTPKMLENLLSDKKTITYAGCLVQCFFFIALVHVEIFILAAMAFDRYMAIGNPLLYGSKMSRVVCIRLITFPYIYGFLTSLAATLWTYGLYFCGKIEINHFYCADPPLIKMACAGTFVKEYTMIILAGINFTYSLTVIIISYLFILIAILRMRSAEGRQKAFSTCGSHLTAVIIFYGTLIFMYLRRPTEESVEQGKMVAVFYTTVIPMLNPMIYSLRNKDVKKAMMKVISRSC
Procedure, shortened: as §1

OR5L1 (Homo sapiens) = molecular target: T4, OR5L1 (Homo sapiens) (UniProt Q8NGL2)
T4 sequence (whole entry): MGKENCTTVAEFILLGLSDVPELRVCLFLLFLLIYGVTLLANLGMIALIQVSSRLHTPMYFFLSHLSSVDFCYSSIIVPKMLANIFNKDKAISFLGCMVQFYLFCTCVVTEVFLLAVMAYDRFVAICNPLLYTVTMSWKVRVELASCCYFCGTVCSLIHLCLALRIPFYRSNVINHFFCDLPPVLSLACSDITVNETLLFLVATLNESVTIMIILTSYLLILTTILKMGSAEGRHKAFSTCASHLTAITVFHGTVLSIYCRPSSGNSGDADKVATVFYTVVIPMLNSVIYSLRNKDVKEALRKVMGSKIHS
Procedure, shortened: as §1

OR5L2 (Homo sapiens) = molecular target: T5, OR5L2 (Homo sapiens) (UniProt Q8NGL0)
T5 sequence (whole entry): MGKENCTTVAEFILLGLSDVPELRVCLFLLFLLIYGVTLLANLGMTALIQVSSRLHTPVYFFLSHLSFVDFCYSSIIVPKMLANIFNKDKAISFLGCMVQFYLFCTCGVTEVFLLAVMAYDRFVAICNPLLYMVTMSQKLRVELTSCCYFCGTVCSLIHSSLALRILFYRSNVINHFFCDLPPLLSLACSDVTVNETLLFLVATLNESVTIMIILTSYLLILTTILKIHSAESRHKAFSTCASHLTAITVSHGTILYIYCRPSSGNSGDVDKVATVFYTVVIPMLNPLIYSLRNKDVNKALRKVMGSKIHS
Procedure, shortened: as §1

OR5M1 (Homo sapiens) = molecular target: T6, OR5M1 (Homo sapiens) (UniProt Q8NGP8)
T6 sequence (whole entry): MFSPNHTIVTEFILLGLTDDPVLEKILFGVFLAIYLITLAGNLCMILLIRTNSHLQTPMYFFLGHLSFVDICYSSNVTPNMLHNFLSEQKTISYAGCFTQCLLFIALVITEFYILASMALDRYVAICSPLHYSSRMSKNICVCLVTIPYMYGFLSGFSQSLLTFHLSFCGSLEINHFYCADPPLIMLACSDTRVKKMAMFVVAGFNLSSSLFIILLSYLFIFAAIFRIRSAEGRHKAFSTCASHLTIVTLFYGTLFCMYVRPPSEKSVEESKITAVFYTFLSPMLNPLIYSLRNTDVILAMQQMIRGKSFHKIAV
Procedure, shortened: as §1

OR5M10 (Homo sapiens) = molecular target: T7, OR5M10 (Homo sapiens) (UniProt Q6IEU7)
T7 sequence (whole entry): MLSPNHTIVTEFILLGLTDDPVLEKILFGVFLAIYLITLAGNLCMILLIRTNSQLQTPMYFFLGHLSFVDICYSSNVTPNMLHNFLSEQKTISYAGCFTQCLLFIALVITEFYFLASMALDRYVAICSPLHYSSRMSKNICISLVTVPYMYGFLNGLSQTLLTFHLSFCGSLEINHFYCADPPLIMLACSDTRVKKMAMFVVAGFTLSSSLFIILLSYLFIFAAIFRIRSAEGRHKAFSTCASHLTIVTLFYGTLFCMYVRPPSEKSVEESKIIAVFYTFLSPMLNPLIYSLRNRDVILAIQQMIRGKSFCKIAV
Procedure, shortened: as §1

OR5M11 (Homo sapiens) = molecular target: T8, OR5M11 (Homo sapiens) (UniProt Q96RB7)
T8 sequence (whole entry): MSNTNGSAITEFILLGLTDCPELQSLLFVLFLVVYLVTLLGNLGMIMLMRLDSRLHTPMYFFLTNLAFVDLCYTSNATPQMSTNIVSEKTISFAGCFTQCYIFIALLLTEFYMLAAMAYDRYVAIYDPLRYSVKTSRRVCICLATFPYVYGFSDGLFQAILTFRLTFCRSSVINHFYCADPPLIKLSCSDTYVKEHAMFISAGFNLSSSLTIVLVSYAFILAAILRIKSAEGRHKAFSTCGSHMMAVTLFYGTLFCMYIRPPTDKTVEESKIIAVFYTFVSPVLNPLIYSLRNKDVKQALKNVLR
Procedure, shortened: as §1

OR5M8 (Homo sapiens) = molecular target: T9, OR5M8 (Homo sapiens) (UniProt Q8NGP6)
T9 sequence (whole entry): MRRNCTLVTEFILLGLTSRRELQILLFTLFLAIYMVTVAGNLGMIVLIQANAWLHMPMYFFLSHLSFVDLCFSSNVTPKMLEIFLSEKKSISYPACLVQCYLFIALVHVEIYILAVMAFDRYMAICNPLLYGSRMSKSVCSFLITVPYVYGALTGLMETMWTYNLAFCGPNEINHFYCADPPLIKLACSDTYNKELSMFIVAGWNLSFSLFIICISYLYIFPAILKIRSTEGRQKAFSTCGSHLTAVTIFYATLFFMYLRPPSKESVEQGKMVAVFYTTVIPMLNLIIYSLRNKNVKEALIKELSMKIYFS
Procedure, shortened: as §1

OR5M9 (Homo sapiens) = molecular target: T10, OR5M9 (Homo sapiens) (UniProt Q8NGP3)
T10 sequence (whole entry): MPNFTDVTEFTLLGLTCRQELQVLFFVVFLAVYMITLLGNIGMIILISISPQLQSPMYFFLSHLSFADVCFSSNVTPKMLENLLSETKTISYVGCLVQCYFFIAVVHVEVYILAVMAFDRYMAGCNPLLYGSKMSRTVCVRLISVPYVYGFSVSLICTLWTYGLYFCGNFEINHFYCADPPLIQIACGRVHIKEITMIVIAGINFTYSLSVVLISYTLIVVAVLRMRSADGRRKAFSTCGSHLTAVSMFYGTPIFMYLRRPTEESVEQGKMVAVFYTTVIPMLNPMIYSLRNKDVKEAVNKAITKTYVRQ
Procedure, shortened: as §1

OR5P2 (Homo sapiens) = molecular target: T11, OR5P2 (Homo sapiens) (UniProt Q8WZ92)
T11 sequence (whole entry): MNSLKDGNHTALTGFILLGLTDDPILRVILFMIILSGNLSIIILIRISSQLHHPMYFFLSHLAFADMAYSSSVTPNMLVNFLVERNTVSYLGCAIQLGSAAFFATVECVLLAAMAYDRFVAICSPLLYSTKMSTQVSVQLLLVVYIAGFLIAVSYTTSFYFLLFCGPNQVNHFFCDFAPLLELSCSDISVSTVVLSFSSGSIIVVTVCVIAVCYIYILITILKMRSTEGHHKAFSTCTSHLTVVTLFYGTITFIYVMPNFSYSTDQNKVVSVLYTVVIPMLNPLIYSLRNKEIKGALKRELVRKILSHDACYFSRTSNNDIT
Procedure, shortened: as §1

OR5P3 (Homo sapiens) = molecular target: T12, OR5P3 (Homo sapiens) (UniProt Q8WZ94)
T12 sequence (whole entry): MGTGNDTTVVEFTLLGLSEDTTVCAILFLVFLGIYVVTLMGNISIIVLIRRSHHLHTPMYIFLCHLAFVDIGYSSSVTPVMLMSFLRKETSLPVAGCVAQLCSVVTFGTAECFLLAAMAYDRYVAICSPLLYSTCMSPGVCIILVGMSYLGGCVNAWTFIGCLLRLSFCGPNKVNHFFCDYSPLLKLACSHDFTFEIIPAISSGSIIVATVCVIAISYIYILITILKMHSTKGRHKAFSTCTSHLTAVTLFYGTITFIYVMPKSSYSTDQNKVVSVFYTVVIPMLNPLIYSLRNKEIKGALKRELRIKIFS
Procedure, shortened: as §1

OR5T1 (Homo sapiens) = molecular target: T13, OR5T1 (Homo sapiens) (UniProt Q8NG75)
T13 sequence (whole entry): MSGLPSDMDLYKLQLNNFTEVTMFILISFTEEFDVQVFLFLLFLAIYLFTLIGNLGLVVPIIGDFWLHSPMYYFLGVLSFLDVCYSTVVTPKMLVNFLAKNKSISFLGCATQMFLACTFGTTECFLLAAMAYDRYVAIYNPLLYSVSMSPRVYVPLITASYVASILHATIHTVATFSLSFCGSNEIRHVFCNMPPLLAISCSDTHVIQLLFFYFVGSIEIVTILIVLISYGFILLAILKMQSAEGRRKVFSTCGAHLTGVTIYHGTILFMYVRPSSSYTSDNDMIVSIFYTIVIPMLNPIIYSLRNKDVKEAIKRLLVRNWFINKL
Procedure, shortened: as §1

OR5T2 (Homo sapiens) = molecular target: T14, OR5T2 (Homo sapiens) (UniProt Q8NGG2)
T14 sequence (whole entry): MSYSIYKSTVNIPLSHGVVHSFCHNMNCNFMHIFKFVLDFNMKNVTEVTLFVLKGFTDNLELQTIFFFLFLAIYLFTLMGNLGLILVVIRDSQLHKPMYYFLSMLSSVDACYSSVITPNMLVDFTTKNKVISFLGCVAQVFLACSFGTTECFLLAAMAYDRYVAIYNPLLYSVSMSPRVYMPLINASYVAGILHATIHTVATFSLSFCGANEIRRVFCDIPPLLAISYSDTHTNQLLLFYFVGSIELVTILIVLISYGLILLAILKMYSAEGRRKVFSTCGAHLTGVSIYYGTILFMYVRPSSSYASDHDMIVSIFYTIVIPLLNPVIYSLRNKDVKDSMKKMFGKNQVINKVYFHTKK
Procedure, shortened: as §1

OR5M1 T295R M301I = tested on: T15, OR5M1 T295R M301I
T15 sequence (whole entry): T6 sequence (whole entry) with T295R, M301I
Procedure, shortened: as §1

OR5M3 N3Y A156T = tested on: T16, OR5M3 N3Y A156T
T16 sequence (whole entry): T3 sequence (whole entry) with N3Y, A156T
Procedure, shortened: as §1

OR5MA L2F C311H = tested on: T17, OR5MA L2F C311H
T17 sequence (whole entry): T7 sequence (whole entry) with L2F, C311H
Procedure, shortened: as §1

OR5MA L2F Q54H C311H = tested on: T18, OR5MA L2F Q54H C311H
T18 sequence (whole entry): T7 sequence (whole entry) with L2F, Q54H, C311H
Procedure, shortened: as §1

OR5P3 L301R = tested on: T19, OR5P3 L301R
T19 sequence (whole entry): T12 sequence (whole entry) with L301R
Procedure, shortened: as §1

OR5R1 C122R S128G F184L = tested on: T20, OR5R1 C122R S128G F184L
T20 sequence (whole entry): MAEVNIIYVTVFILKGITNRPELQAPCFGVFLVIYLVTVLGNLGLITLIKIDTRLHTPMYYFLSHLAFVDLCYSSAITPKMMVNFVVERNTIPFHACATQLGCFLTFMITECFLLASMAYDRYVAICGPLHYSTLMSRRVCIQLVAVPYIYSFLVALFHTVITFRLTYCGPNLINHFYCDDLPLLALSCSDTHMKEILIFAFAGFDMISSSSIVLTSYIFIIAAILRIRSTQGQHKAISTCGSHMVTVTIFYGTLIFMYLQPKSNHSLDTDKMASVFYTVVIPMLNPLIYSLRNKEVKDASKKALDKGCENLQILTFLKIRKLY
Procedure, shortened: as §1

Measured: odorant receptor agonist call

Cc1nccnc1C
inactive: OR5K3 (Homo sapiens) | OR5K4 (Homo sapiens)

CCc1ncc(C)nc1CC
inactive: OR5K3 (Homo sapiens) | OR5K4 (Homo sapiens) | OR5M3 (Homo sapiens)

CCc1nccnc1C
inactive: OR5K3 (Homo sapiens) | OR5K4 (Homo sapiens)

CC(CO)CS (stereo not drawn)
not listed: OR5M1 T295R M301I | OR5M3 N3Y A156T | OR5MA L2F C311H | OR5MA L2F Q54H C311H | OR5P3 L301R | OR5R1 C122R S128G F184L
inactive: all other assays above

Cc1cnccn1
inactive: OR5K3 (Homo sapiens) | OR5K4 (Homo sapiens)

CCCCCCC=CCCC=O
inactive: all assays above

— the M2OR odorant receptor database
